Reference: PubChem BioAssay AID624016 (Broad Institute, 2012)
Calls of active or inactive are those of the source.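 Rule for the calls: active = fitted curve reaching 35% inhibition at both 405 and 600 nm absorbance, in duplicate, within twice the top valid dose; inactive = the rest, including signal rising instead of falling.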

Test system: not listed separately
Experiment: P. aeruginosa growth delay under iron chelation, dose response, absorbance 405 nm, dry powder, set 4 (AID 624016)
Settings: P. aeruginosa + EDDHA, pyoverdine absorbance 405 nm, 24-30 h; at 16 µM (top of the series)
Method in brief: (§1)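 test system = P. aeruginosa ATCC 15692 cells | schedule = 24-30 h exposure at 37 °C | measured by = absorbance 405 nm, pyoverdine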

Which activity change, negative = inhibition does the source give for Cc1ccc(C(C#N)c2ccccc2OC(F)(F)F)nc1C#N (configuration not stated) here?
Its activity change, negative = inhibition is -24.9% (inactive).

Same assay, conditions: P. aeruginosa + EDDHA, pyoverdine absorbance 405 nm, 24-30 h; at 50 µM (top of the series)

With N#CC(c1cccc(C(F)(F)F)n1)c1ccccc1OC(F)(F)F (configuration not stated) as the compound, how does the activity change, negative = inhibition read?
Its activity change, negative = inhibition is -7.92% (inactive).

With CC(C)CC(C#N)c1ccc(Cl)cc1 (configuration not stated) as the compound, how does the activity change, negative = inhibition read?
Its activity change, negative = inhibition is -16.3% (inactive).

For N#CC(c1ccc(C(F)(F)F)c(Cl)n1)c1ccccc1OC(F)(F)F (configuration not stated), which activity change, negative = inhibition is on record?
The activity change, negative = inhibition was -6.71% (inactive).

Which activity change, negative = inhibition does the source give for N#CC(c1ccc(Cl)cc1Cl)c1ncccc1Cl (configuration not stated) here?
Its activity change, negative = inhibition is 1.29% (inactive).

With CCCCC(C#N)c1ccc(Cl)cc1F (configuration not stated) as the compound, how does the activity change, negative = inhibition read?
The activity change, negative = inhibition was 5.25% (inactive).

With N#CC(c1ccc(C(F)(F)F)cc1)c1cccc(Cl)n1 (configuration not stated) as the compound, how does the activity change, negative = inhibition read?
Its activity change, negative = inhibition is -4.32% (inactive).

With N#CC(c1ccc(Cl)cc1)c1ccc(C(F)(F)F)cn1 (configuration not stated) as the compound, how does the activity change, negative = inhibition read?
The activity change, negative = inhibition was 3.24% (inactive).

With CCCCC(C#N)c1ccc(C(F)(F)F)cc1 (configuration not stated) as the compound, how does the activity change, negative = inhibition read?
Its activity change, negative = inhibition is -3.25% (inactive).

Which activity change, negative = inhibition does the source give for CCCC(C#N)c1ccc(Cl)cc1 (configuration not stated) here?
The activity change, negative = inhibition was -8.71% (inactive).

Which activity change, negative = inhibition does the source give for CCCCC(C#N)c1ccc(Cl)cc1 (configuration not stated) here?
Its activity change, negative = inhibition is -0.817% (inactive).

For N#CC(c1ccc(C(F)(F)F)cc1)c1ccc(C(F)(F)F)c(Cl)n1 (configuration not stated), which activity change, negative = inhibition is on record?
Its activity change, negative = inhibition is 2.24% (inactive).

With N#Cc1cccc(C(C#N)c2ccc(Cl)cc2F)n1 (configuration not stated) as the compound, how does the activity change, negative = inhibition read?
The activity change, negative = inhibition was -15.5% (inactive).

Which activity change, negative = inhibition does the source give for N#CC(c1ccc(Cl)cc1)c1ccc(C(F)(F)F)c(Cl)n1 (configuration not stated) here?
Its activity change, negative = inhibition is 20.6% (inactive).

For N#CC(c1ccc(C(F)(F)F)c(Cl)n1)c1ccc(Cl)cc1Cl (configuration not stated), which activity change, negative = inhibition is on record?
The activity change, negative = inhibition was 15.9% (inactive).

With N#Cc1ccc(C(C#N)c2ccc(Cl)cc2Cl)nc1 (configuration not stated) as the compound, how does the activity change, negative = inhibition read?
Its activity change, negative = inhibition is -0.009% (inactive).

For CCCCC(C#N)c1ccc(F)cc1 (configuration not stated), which activity change, negative = inhibition is on record?
The activity change, negative = inhibition was -0.303% (inactive).

With N#CC(c1ccc(F)cc1)c1ccc(C(F)(F)F)c(Cl)n1 (configuration not stated) as the compound, how does the activity change, negative = inhibition read?
Its activity change, negative = inhibition is -4.12% (inactive).

With CCCCC(C#N)c1ccc(Cl)cc1Cl (configuration not stated) as the compound, how does the activity change, negative = inhibition read?
The activity change, negative = inhibition was -5.19% (inactive).

Which activity change, negative = inhibition does the source give for CCCCC(C#N)c1ccccc1OC(F)(F)F (configuration not stated) here?
The activity change, negative = inhibition was -2.91% (inactive).

With CC(C#N)(c1ccc(Cl)cc1)c1ccc(C(F)(F)F)cn1 (configuration not stated) as the compound, how does the activity change, negative = inhibition read?
The activity change, negative = inhibition was -4.71% (inactive).

Test system: P. aeruginosa + EDDHA, pyoverdine absorbance 405 nm, 24-30 h
Experiment: as above
Settings: not given
Method in brief: as §1

With N#CC(c1ccc(Cl)cc1)c1ncccc1Cl (configuration not stated) as the compound, how does the AC35 read?
Its AC35 is 10.7 µM.

Which AC35 does the source give for N#CC(c1ccc(F)cc1)c1cccc(C(F)(F)F)n1 (configuration not stated) here?
Its AC35 is 28.9 µM.

For N#CC(c1cccc(C(F)(F)F)n1)c1ccc(Cl)cc1F (configuration not stated), which AC35 is on record?
The AC35 was 15 µM.

For N#CC(c1ccc(C(F)(F)F)cc1)c1cccc(C(F)(F)F)n1 (configuration not stated), which AC35 is on record?
Its AC35 is > 50 µM (inactive).

With N#CC(c1ccc(Cl)cc1)c1cccc(C(F)(F)F)n1 (configuration not stated) as the compound, how does the AC35 read?
Its AC35 is 8.64 µM.

With N#CC(c1cccc(Cl)n1)c1ccc(Cl)cc1F (configuration not stated) as the compound, how does the AC35 read?
Its AC35 is 22.3 µM.
